Measurements reported in ChEMBL document CHEMBL3244422, “Synthesis and biological activity of beta-melanotropins and analogues” (1977).
Where a SMILES comes first, the peptide text is derived from it. The star is where a group is joined. For = O=C*

Columns and labels:
Zone of skin [1] = experiment: Melanotropic activity in frog skin assessed as skin darkening at 18 ng relative to control; assay type: functional, Anura
Procedure, shortened: (§1)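 Skin-darkening activity of the synthetic peptides measured in vitro on isolated frog skin.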

Zone of skin [2] = experiment: Melanotropic activity in frog skin assessed as skin darkening at 6 ng relative to beta-c1-MSH; assay type: functional, Anura; procedure, shortened: as §1
Zone of skin [3] = experiment: Melanotropic activity in frog skin assessed as skin darkening at 6 ng relative to control; assay type: functional, Anura; procedure, shortened: as §1
[4] = Lipolytic activity in isolated rabbit fat cells assessed as glycerol production per gram of cells at 37 ng measured every hour; assay type: functional, Oryctolagus cuniculus
[5] = Lipolytic activity in isolated rabbit fat cells assessed as glycerol production per gram of cells at 111 ng measured every hour; assay type: functional, Oryctolagus cuniculus
[6] = Lipolytic activity in isolated rabbit fat cells assessed as glycerol production per gram of cells at 37 ng measured every hour relative to beta-c1-MSH; assay type: functional, Oryctolagus cuniculus
Zone of skin [7] = experiment: Melanotropic activity in frog skin assessed as skin darkening at 2.7 ng relative to control; assay type: functional, Anura; procedure, shortened: as §1
Zone of skin [8] = experiment: Melanotropic activity in frog skin assessed as skin darkening at 2.7 ng relative to beta-b-MSH; assay type: functional, Anura; procedure, shortened: as §1
[9] = Lipolytic activity in isolated rabbit fat cells assessed as glycerol production per gram of cells at 22 ng measured every hour; assay type: functional, Oryctolagus cuniculus
Zone of skin [10] = experiment: Melanotropic activity in frog skin assessed as skin darkening at 8.1 ng relative to control; assay type: functional, Anura; procedure, shortened: as §1
[11] = Lipolytic activity in isolated rabbit fat cells assessed as glycerol production per gram of cells at 66 ng measured every hour; assay type: functional, Oryctolagus cuniculus
[12] = Lipolytic activity in isolated rabbit fat cells assessed as glycerol production per gram of cells at 22 ng measured every hour relative to beta-b-MSH; assay type: functional, Oryctolagus cuniculus
Zone of skin [13] = experiment: Melanotropic activity in frog skin assessed as skin darkening at 2.3 ng relative to control; assay type: functional, Anura; procedure, shortened: as §1
Zone of skin [14] = experiment: Melanotropic activity in frog skin assessed as skin darkening at 6.9 ng relative to control; assay type: functional, Anura; procedure, shortened: as §1
Zone of skin [15] = experiment: Melanotropic activity in frog skin assessed as skin darkening at 2.6 ng relative to control; assay type: functional, Anura; procedure, shortened: as §1
Zone of skin [16] = experiment: Melanotropic activity in frog skin assessed as skin darkening at 2.6 ng relative to beta-b-MSH; assay type: functional, Anura; procedure, shortened: as §1
Zone of skin [17] = experiment: Melanotropic activity in frog skin assessed as skin darkening at 7.8 ng relative to control; assay type: functional, Anura; procedure, shortened: as §1
[18] = Lipolytic activity in isolated rabbit fat cells assessed as glycerol production per gram of cells at 1100 ng measured every hour; assay type: functional, Oryctolagus cuniculus
[19] = Lipolytic activity in isolated rabbit fat cells assessed as glycerol production per gram of cells at 3300 ng measured every hour; assay type: functional, Oryctolagus cuniculus
[20] = Lipolytic activity in isolated rabbit fat cells assessed as glycerol production per gram of cells at 1100 ng measured every hour relative to beta-c1-MSH; assay type: functional, Oryctolagus cuniculus
Zone of skin [21] = experiment: Melanotropic activity in frog skin assessed as skin darkening at 3 ng relative to control; assay type: functional, Anura; procedure, shortened: as §1
Zone of skin [22] = experiment: Melanotropic activity in frog skin assessed as skin darkening at 9 ng relative to control; assay type: functional, Anura; procedure, shortened: as §1

| Molecule | Activity (Zone of skin [1]) [%] | Activity (Zone of skin [2]) [%] | Activity (Zone of skin [3]) [%] | Activity [4] [µmol] | Activity [5] [µmol] | Activity [6] [%] | Activity [9] [µmol] | Activity [11] [µmol] | also measured |
| --- | --- | --- | --- | --- | --- | --- | --- | --- | --- |
| CSCC[C@H](NC(=O)[C@H](CCCCN)NC(=O)[C@H](Cc1ccc(O)cc1)NC(=O)[C@@H]1CCCN1C(=O)CNC(=O)CNC(=O)[C@@H](N)CC(=O)O)C(=O)N[C@@H](CCC(N)=O)C(=O)N[C@@H](Cc1cnc[nH]1)C(=O)N[C@@H](Cc1ccccc1)C(=O)N[C@@H](CCCNC(=N)N)C(=O)N[C@@H](Cc1cn(C=O)c2ccccc12)C(=O)NCC(=O)N[C@@H](CO)C(=O)N1CCC[C@H]1C(=O)N1CCC[C@H]1C(=O)N[C@@H](CCCCN)C(=O)N[C@@H](CC(=O)O)C(=O)O (H-DGGPYKMQHFRW(For)GSPPKD-OH) | 52.4 | 39.7 | 32.8 | 1.09 | 2.05 | 10.2 |  |  |  |
| CSCC[C@H](NC(=O)[C@H](CCCCN)NC(=O)[C@H](Cc1ccc(O)cc1)NC(=O)[C@@H]1CCCN1C(=O)CNC(=O)[C@H](CO)NC(=O)[C@@H](N)CC(=O)O)C(=O)N[C@@H](CCC(=O)O)C(=O)N[C@@H](Cc1cnc[nH]1)C(=O)N[C@@H](Cc1ccccc1)C(=O)N[C@@H](CCCNC(=N)N)C(=O)N[C@@H](Cc1c[nH]c2ccccc12)C(=O)NCC(=O)N[C@@H](CO)C(=O)N1CCC[C@H]1C(=O)N1CCC[C@H]1C(=O)N[C@@H](CCCCN)C(=O)N[C@@H](CC(=O)O)C(=O)O (stereo in doubt; form 1) |  |  |  | 1.78 | 2.96 | 40.2 | 1.18 | 3.61 | Activity (Zone of skin [7]): 30.1%; Activity (Zone of skin [8]): 120.2%; Activity (Zone of skin [10]): 49.6%; Activity [12]: 95.5% |
| CSCC[C@H](NC(=O)[C@H](CCCCN)NC(=O)[C@H](Cc1ccc(O)cc1)NC(=O)[C@@H]1CCCN1C(=O)CNC(=O)[C@H](CO)NC(=O)[C@@H](N)CC(=O)O)C(=O)N[C@@H](CCC(=O)O)C(=O)N[C@@H](Cc1cnc[nH]1)C(=O)N[C@@H](Cc1ccccc1)C(=O)N[C@@H](CCCNC(=N)N)C(=O)N[C@@H](Cc1c[nH]c2ccccc12)C(=O)NCC(=O)N[C@@H](CO)C(=O)N1CCC[C@H]1C(=O)N1CCC[C@H]1C(=O)N[C@@H](CCCCN)C(=O)N[C@@H](CC(=O)O)C(=O)O (stereo in doubt; form 2) |  |  |  |  |  |  | 1.38 | 3.76 | Activity (Zone of skin [13]): 29.1%; Activity (Zone of skin [14]): 44.6% |
| H-DEGPYKMEHFRWGSPPKD-OH |  |  |  |  |  |  | 1.62 | 3.49 | Activity (Zone of skin [15]): 49.6%; Activity (Zone of skin [16]): 355.6%; Activity (Zone of skin [17]): 69.8%; Activity [12]: 102.4% |
| H-DGGPYKMQHFRFGSPPKD-OH | 38.2 | 28 | 26.2 |  |  |  |  |  | Activity [18]: 1.29 µmol; Activity [19]: 1.63 µmol; Activity [20]: 0.006% |
| H-DGGPYKMQHFRWGSPPKD-OH | 71 |  | 62 | 2.94 | 3.6 |  |  |  | Activity (Zone of skin [21]): 32.7%; Activity (Zone of skin [22]): 63.5% |
| H-DGGPYKMQHGRWGSPPKD-OH | 7.8 | 0.8 | 5.5 |  |  |  |  |  | Activity [18]: 0.19 µmol; Activity [19]: 0.37 µmol; Activity [20]: 0.001% |
| H-DGGPYKMRHFRWGSPPKD-OH | 24.6 | 10.5 | 17.1 | 1.73 | 3.12 | 34.2 |  |  |  |
